The source of these data is ChEMBL document CHEMBL2146377, “Rational design of 4-aryl-1,2,3-triazoles for indoleamine 2,3-dioxygenase 1 inhibition” (J Med Chem, 2012).

Data set [1] is described as follows: Dissociation constant, pKa of the compound at pH 11 to 12 by spectrophotometric analysis. In kind it is physicochemical.
The next data set is described as follows: physchem. As to conditions: pH 2.
The target in data set [2] is T1, Indoleamine 2,3-dioxygenase 1 (Homo sapiens, UniProt P14902). As to conditions: at 1 mM.
Target sequence in this assay (P14902 whole entry, looked up): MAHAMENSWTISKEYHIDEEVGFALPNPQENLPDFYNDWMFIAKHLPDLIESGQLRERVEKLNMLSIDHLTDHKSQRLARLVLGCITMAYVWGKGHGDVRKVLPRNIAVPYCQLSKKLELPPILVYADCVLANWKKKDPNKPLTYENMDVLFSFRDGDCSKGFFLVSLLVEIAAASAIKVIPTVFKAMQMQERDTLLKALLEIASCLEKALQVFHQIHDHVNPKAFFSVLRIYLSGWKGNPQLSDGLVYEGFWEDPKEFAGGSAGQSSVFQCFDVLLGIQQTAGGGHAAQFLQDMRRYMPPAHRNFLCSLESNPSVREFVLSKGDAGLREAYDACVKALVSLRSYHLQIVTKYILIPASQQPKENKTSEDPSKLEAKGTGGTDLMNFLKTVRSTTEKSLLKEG
Data set [3] addresses T1, Indoleamine 2,3-dioxygenase 1. In words: Inhibition of human IDO1 transfected in HEK293 clone 6 cells by HPLC analysis. The class given is cell-based.
Target sequence in this assay (P14902 whole entry, looked up): as above
In data set [4] the target is Indoleamine 2,3-dioxygenase 1 (Mus musculus, UniProt P28776). Description: Inhibition of mouse IDO1 in P815 clone 6 cells by HPLC analysis. In kind it is cell-based. The method in brief:
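Murine mastocytoma P815 stably transfected cells were used: P815-mIDO1 clone 6 for mouse IDO1 and P815B-hIDO1 clone 6 for human IDO1. Cells with inhibitor were incubated at 37 °C until under 50% of tryptophan was consumed, as tracked in control wells by pDMAB absorbance at 480 nm. Supernatant was TCA-precipitated, and tryptophan and kynurenine were quantified by C18 HPLC. Values are the mean of ≥2 independent assays.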

The test system of a further data set is HepG2. In words: Cytotoxicity against human HepG2 cells after 24 hrs by MTS-PMS assay. The conditions noted are these: HepG2, 24 h, read-out: LD50 (the source's name). In kind it is functional. The method in brief: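 Hep G2 cells (2 × 10⁴ per well) in IMDM with 10% FCS exposed to compound titrated 0.001–100 μM for 24 h at 37 °C; living cells counted by MTS/PMS assay; LD₅₀ reported as mean of at least two independent assays with standard deviation.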

In data set [5] the target is Tryptophan 2,3-dioxygenase (Homo sapiens, UniProt P48775). In words: Inhibition of human TDO transfected in mouse P815B clone 19 cells by HPLC analysis. The class given is cell-based.
Chain of Tryptophan 2,3-dioxygenase (Homo sapiens, UniProt P48775) (P48775 whole entry): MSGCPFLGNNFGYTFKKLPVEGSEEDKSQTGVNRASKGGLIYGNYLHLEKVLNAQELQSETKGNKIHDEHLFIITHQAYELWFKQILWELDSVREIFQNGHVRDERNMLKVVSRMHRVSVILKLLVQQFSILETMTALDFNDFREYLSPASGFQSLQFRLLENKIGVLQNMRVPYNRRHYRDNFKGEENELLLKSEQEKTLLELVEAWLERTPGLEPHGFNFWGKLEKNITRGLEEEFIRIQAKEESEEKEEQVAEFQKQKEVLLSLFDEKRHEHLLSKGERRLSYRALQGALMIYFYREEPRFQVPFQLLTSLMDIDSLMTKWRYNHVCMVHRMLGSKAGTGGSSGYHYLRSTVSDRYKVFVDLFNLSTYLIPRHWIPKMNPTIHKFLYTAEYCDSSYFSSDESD
Data set [6] deals with Tryptophan 2,3-dioxygenase (Mus musculus, UniProt P48776). In words: Inhibition of mouse TDO in P815 clone 12 cells by HPLC analysis. In kind it is cell-based.
Chain of Tryptophan 2,3-dioxygenase (Mus musculus, UniProt P48776) (P48776 whole entry): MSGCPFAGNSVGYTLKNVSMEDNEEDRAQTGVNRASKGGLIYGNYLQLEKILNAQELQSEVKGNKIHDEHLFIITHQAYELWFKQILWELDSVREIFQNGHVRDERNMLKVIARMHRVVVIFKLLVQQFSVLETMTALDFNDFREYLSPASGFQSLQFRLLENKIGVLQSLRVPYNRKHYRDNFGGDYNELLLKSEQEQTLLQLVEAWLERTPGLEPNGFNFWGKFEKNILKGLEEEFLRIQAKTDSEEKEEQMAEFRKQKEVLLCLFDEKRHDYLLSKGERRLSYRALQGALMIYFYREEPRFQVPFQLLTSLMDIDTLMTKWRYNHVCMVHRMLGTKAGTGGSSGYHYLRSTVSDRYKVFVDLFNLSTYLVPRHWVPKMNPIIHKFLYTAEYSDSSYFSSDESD
In data set [7] the target is T1, Indoleamine 2,3-dioxygenase 1. In words: Inhibition of human recombinant N-terminal His-tagged IDO1 (Ala2 to Gly403) overexpressed in Escherichia coli BL21 at pH 6.5 after 60 mins by HPLC analysis.
Target sequence in this assay (P14902 whole entry): as the sequence (P14902 whole entry, looked up) above
Data set [8] shares this target. In words: Inhibition of human IDO1 transfected in mouse P815B clone-6 cells by HPLC analysis. The class given is cell-based.
Target sequence in this assay (P14902 whole entry): as the sequence (P14902 whole entry, looked up) above

The source made the active and inactive calls. No cut-off for these calls is given here.

Chain of Indoleamine 2,3-dioxygenase 1 (Mus musculus, UniProt P28776) (P28776 whole entry): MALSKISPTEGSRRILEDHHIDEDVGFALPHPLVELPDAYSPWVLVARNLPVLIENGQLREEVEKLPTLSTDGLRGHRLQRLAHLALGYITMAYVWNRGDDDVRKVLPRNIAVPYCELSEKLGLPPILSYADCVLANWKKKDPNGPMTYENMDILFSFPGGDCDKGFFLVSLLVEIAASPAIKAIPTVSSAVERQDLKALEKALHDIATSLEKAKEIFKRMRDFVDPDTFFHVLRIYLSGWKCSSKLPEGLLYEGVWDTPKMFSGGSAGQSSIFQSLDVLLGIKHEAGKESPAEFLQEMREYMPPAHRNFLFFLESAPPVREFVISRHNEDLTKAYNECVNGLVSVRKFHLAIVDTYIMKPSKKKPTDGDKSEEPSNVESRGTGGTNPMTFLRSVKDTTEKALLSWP

On to `c1ccc(-c2nc[nH]n2)cc1`, for which the pKa is 2.05 in data set [1] and 9.29 in “physchem”. In data set [2], the inhibition result is “inactive”.
As to `c1ccc(-c2cnn[nH]2)cc1`, the inhibition entry in data set [3] was “Active”. Further, the 50% inhibitory concentration (IC50) in data set [4] was 0.18 µM; in [5], > 100 µM; in [6], > 100 µM. The pKa was determined as 0.4 in data set [1] and 8.62 in “physchem”. Besides, the CC50 with HepG2 was > 100 µM.
For the molecule `Clc1cccc(-c2c[nH]nn2)c1`, the half-maximal inhibitory concentration (IC50) in data set [7] was 1.2 µM; in data set [4] it was 0.02 µM; in [5], > 100 µM; in data set [6] it was > 100 µM; in data set [8] it was 0.62 µM. Further, the inhibition result in data set [3] was “Active”. In “physchem”, this molecule registered a pKa of 8.32. In addition, the CC50 in the data set on HepG2 is > 100 µM.
With `c1cncc(-c2c[nH]nn2)c1`, the IC50 in data set [7] amounted to 1000 µM. For the same molecule, the pKa in the data set “physchem” was determined as 8.14.
`Clc1cccc(-c2c[nH]nn2)c1Cl`: the half-maximal inhibitory concentration (IC50) in data set [7] was 23 µM; in data set [4] it was 1.7 µM; in [5], > 100 µM; in data set [6] it was > 100 µM; in data set [8] it was > 100 µM. Further, the inhibition entry in data set [3] is “Active”. In the data set “physchem”, this molecule yielded a pKa of 8.06. For the same molecule, the CC50 in the data set on HepG2 was > 100 µM.
With `Clc1ccc(Cl)c(-c2c[nH]nn2)c1`, the IC50 in data set [7] is 6.4 µM; in data set [4], 0.15 µM; in data set [5] it was > 100 µM; in data set [6], > 100 µM; in data set [8] it was 34 µM. Further, the inhibition entry in data set [3] was “Active”. In the data set “physchem”, this molecule showed a pKa of 8.17. For the same molecule, in the data set with HepG2, the CC50 is > 100 µM.
As for `Fc1cccc(-c2c[nH]nn2)c1`, the half-inhibitory concentration (IC50) in data set [7] was 47 µM; in [4], 1.1 µM; in data set [5] it was > 100 µM; in data set [6], > 100 µM; in data set [8], > 100 µM. Moreover, the inhibition entry in [3] was “Active”. Also, the pKa in “physchem” came out at 8.38. Moreover, the CC50 in the data set with HepG2 was > 100 µM.
Turning to `Clc1ccc(-c2c[nH]nn2)cc1`, in data set [7], the IC50 is 530 µM. In “physchem”, the pKa was determined as 8.46.
On to `Clc1ccccc1-c1c[nH]nn1`, for which the IC50 was 32 µM in [7]; 1.5 µM in data set [4]; > 100 µM in [5]; > 100 µM in data set [6]; > 100 µM in data set [8]. Moreover, the pKa in “physchem” is 8.5.
`c1c[nH]cn1` [IMIDAZOLE] returned a pKa in the data set “physchem” of 14.5.
Molecule `Cc1[nH]nnc1-c1ccccc1` displayed a pKa in “physchem” of 9.11. Also, in data set [2], the inhibition result is “inactive”.
Regarding `c1cc(-c2cnn[nH]2)ccn1`, the IC50 in data set [7] was 85 µM. Also, the pKa in “physchem” came out at 7.85.
As for `COc1ccccc1-c1c[nH]nn1`, in [3], the inhibition entry is “Active”. Moreover, the IC50 in data set [4] was 20 µM; in data set [5], > 100 µM; in [6], > 100 µM; in data set [8], > 100 µM. For the same molecule, the pKa in the data set “physchem” worked out at 8.99. Moreover, in the data set on HepG2, the CC50 is > 100 µM. In addition, the inhibition entry in data set [2] was “inactive”.
Take `Fc1cc(-c2c[nH]nn2)ccn1`: the half-inhibitory concentration (IC50) was 7.4 µM in data set [7]; 0.12 µM in data set [4]; > 100 µM in [5]; > 100 µM in [6]; 7 µM in [8]. For the same molecule, the inhibition entry in [3] is “Active”. This molecule also registered a pKa in the data set “physchem” of 7.59. Besides, in the data set on HepG2, the CC50 is > 100 µM.
In the case of `c1c[nH]nn1`, the values for the pKa (in data set [1]; in “physchem”) were 1.17 and 9.26, respectively.
On to `c1nc[nH]n1` [1,2,4-TRIAZOLE], for which the pKa was 2.19 in [1] and 10.3 in “physchem”.
For `FC(F)(F)c1ccccc1-c1c[nH]nn1`, the concentration for half-maximal inhibition (IC50) is 650 µM in data set [7]; 20 µM in [4]; > 100 µM in data set [5]; > 100 µM in data set [6]; > 100 µM in data set [8]. Besides, in data set [3], the inhibition result was “Active”. The CC50 with HepG2 was > 100 µM.
With `Brc1cccc(-c2c[nH]nn2)c1`, the 50% inhibitory concentration (IC50) in data set [7] was 2 µM; in data set [4] it was 0.023 µM; in data set [5] it was > 100 µM; in [6] it was > 100 µM; in data set [8] it was 0.94 µM. The inhibition result in [3] is “Active”. In addition, in the data set on HepG2, the CC50 was > 100 µM.
Consider `c1nnn[nH]1` [TETRAZOLE], for which the pKa in the data set “physchem” came to 4.79.
For `Clc1cc(-c2c[nH]nn2)ccn1`, the IC50 was 2.8 µM in [7]; 0.06 µM in [4]; > 100 µM in data set [5]; > 100 µM in data set [6]; 3.5 µM in data set [8]. Also, in data set [3], the inhibition result was “Active”. The molecule further had a pKa in the data set “physchem” of 7.6. Further, the CC50 in the data set with HepG2 is > 100 µM.
For the molecule `c1ccc(-c2c[nH]cn2)cc1`, the pKa in data set [1] came to 6.1; in the data set “physchem”, 13.4.
Regarding `c1ccc(-c2nnn[nH]2)cc1`, the pKa in the data set “physchem” turned out to be 4.53. For the same molecule, the inhibition result in data set [2] is “inactive”.

In general, pKa refers to the negative logarithm of the acid dissociation constant. Usually IC50 stands for the midpoint of a concentration-inhibition curve.
